Measured values as given in ChEMBL document CHEMBL2010644, “Evaluation and discovery of novel synthetic chalcone derivatives as anti-inflammatory agents” (J Med Chem, 2011).
Activity calls are given as the source filed them. The calls are words filed in the database; no cut-off is given here.

What was measured:
RAW264.7 [1] = assay: Antiinflammatory activity in mouse RAW264.7 cells assessed as inhibition of LPS-induced IL6 production at 10 uM incubated for 2 hrs prior to LPS-challenge measured after 22 hrs by ELISA; type: functional, cell-based
Procedure, shortened: (§1)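 RAW264.7 cells grown in DMEM with 10% FBS at 37 °C, 5% CO2, plated at 1.2 × 10^6/plate overnight. Compound pretreatment 2 h (screen at 10 μM; dose-response at 2.5, 5.0, 10 μM), then LPS 0.5 μg/mL for 22 h. Medium TNF-α or IL-6 measured by ELISA, normalized to cell protein, expressed as % of LPS control; IC50 derived from dose series.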

RAW264.7 [2] = assay: Antiinflammatory activity in mouse RAW264.7 cells assessed as inhibition of LPS-induced TNFalpha production at 10 uM incubated for 2 hrs prior to LPS-challenge measured after 22 hrs by ELISA; type: functional, cell-based; procedure, shortened: as §1
RAW264.7 [3] = assay: Antiinflammatory activity in mouse RAW264.7 cells assessed as inhibition of LPS-induced IL6 production incubated for 2 hrs prior to LPS-challenge measured after 22 hrs by ELISA; type: functional, cell-based; procedure, shortened: as §1
[4] = system: Peritoneal macrophage cell; assay: Antiinflammatory activity in ICR mouse primary peritoneal macrophages assessed as downregulation of high glucose-induced IL6 mRNA expression at 10 uM incubated for 2 hrs prior to high glucose-challenge measured after 3 hrs by RT-qPCR analysis; type: functional, cell-based
Procedure, shortened: (§2)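 Peritoneal macrophages (1 × 10^6) pretreated with compound (10 μM) or DMSO for 2 h, then high glucose (25 mM) for 3 h. Low-glucose reference cells kept in RPMI-1640 with 5.5 mM glucose. TNF-α, IL-1β, IL-6 and IL-12 mRNA measured by RT-qPCR on whole-cell RNA. Mean ± SEM, three independent experiments run in duplicate.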

[5] = target: T1, MAP kinase p38 (Mus musculus) (UniProt P47811+O08911+Q9WUI1+Q9Z1B7); assay: Inhibition of LPS-induced p38 phosphorylation in ICR mouse primary peritoneal macrophages at 20 uM incubated for 2 hrs prior to LPS-challenge measured after 1 hr by Western blot analysis
Procedure, shortened: (§3)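 Cells pretreated 2 h with DMSO or compound (10 μM in the single-concentration set; 2.5, 5.0, 10, 20 μM in the dose series), then LPS 0.5 μg/mL for 1 h. p-ERK, ERK, p-p38 and p38 detected by Western blot with actin loading control; optical density ratio reported. Mean ± SE, three independent experiments.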

[6] = system: Peritoneal macrophage cell; assay: Antiinflammatory activity in ICR mouse primary peritoneal macrophages assessed as downregulation of LPS-induced COX-2 mRNA expression at 10 uM incubated for 2 hrs prior to LPS-challenge measured after 6 hrs by RT-qPCR analysis; type: functional, cell-based
Procedure, shortened: (§4)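 Macrophages pretreated 2 h with compound at 10 μM or vehicle, then LPS 0.5 μg/mL for 6 h. mRNA of TNF-α, IL-6, COX-2, IL-1β and IL-12 quantified by RT-qPCR, normalized to β-actin mRNA and expressed as ratio to DMSO. Mean ± SD of four to seven independent experiments.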

Mus musculus [7] = species on record: Mus musculus; assay: Inhibition of JNK-induced IkappaBalpha degradation in LPS-stimulated ICR mouse primary peritoneal macrophages incubated for 2 hrs prior to LPS-challenge measured after 30 mins by Western blot analysis
Procedure, shortened: (§5)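 Peritoneal macrophages pretreated with DMSO or compound (2.5, 5, 10 or 20 μM) for 2 h, then LPS 0.5 μg/mL for 30 min. Western blot of 40 μg lysate on 10% SDS-PAGE for IκBα (actin loading control) and p-JNK (JNK control); optical density normalized as percent of control. Mean ± SEM, three independent experiments.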

Mus musculus [8] = assay: Toxicity in C57BL/6 mouse assessed as weight loss at 15 mg/kg, iv up to 60 hrs; type: organism-based; design: dose 15 mg/kg, route intravenous; conditions: in vivo
Procedure, shortened: (§6)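 Male B6 mice (18−22 g) given compound at 15 mg/kg iv (2 mg/mL in macrogol 15 hydroxystearate 5−10% ± MCT 0.5−2%, 200 μL). LPS 20 mg/kg iv followed 15 min later. Vehicle controls received 10% solubilizer/2% MCT. Body weight recorded every 12 h for 7 days; n = 10 per group.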

[9] = target: T1, MAP kinase p38 (Mus musculus); assay: Inhibition of LPS-induced p38 phosphorylation in ICR mouse primary peritoneal macrophages incubated for 2 hrs prior to LPS-challenge measured after 1 hr by Western blot analysis; procedure, shortened: as §3
[10] = system: Peritoneal macrophage cell; assay: Antiinflammatory activity in ICR mouse primary peritoneal macrophages assessed as downregulation of high glucose-induced IL1beta mRNA expression at 10 uM incubated for 2 hrs prior to high glucose-challenge measured after 3 hrs by RT-qPCR analysis; type: functional, cell-based; procedure, shortened: as §2
[11] = system: Peritoneal macrophage cell; assay: Antiinflammatory activity in ICR mouse primary peritoneal macrophages assessed as downregulation of LPS-induced IL-6 mRNA expression at 10 uM incubated for 2 hrs prior to LPS-challenge measured after 6 hrs by RT-qPCR analysis; type: functional, cell-based; procedure, shortened: as §4
[12] = system: Peritoneal macrophage cell; assay: Antiinflammatory activity in ICR mouse primary peritoneal macrophages assessed as downregulation of LPS-induced TNF-alpha mRNA expression at 10 uM incubated for 2 hrs prior to LPS-challenge measured after 6 hrs by RT-qPCR analysis; type: functional, cell-based; procedure, shortened: as §4
[13] = system: Peritoneal macrophage cell; assay: Antiinflammatory activity in ICR mouse primary peritoneal macrophages assessed as downregulation of high glucose-induced TNFalpha mRNA expression at 10 uM incubated for 2 hrs prior to high glucose-challenge measured after 3 hrs by RT-qPCR analysis; type: functional, cell-based; procedure, shortened: as §2
RAW264.7 [14] = assay: Antiinflammatory activity in mouse RAW264.7 cells assessed as inhibition of LPS-induced TNFalpha production incubated for 2 hrs prior to LPS-challenge measured after 22 hrs by ELISA; type: functional, cell-based; procedure, shortened: as §1
[15] = target: T1, MAP kinase p38 (Mus musculus); assay: Inhibition of LPS-induced p38 phosphorylation in ICR mouse primary peritoneal macrophages at 10 uM incubated for 2 hrs prior to LPS-challenge measured after 1 hr by Western blot analysis; procedure, shortened: as §3
Mus musculus [16] = assay: Antiinflammatory activity against LPS-induced inflammation in C57BL/6 mouse assessed as survival at 15 mg/kg, iv administered 15 mins prior to LPS-challenge after 7 days relative to vehicle treated control; type: functional
Procedure, shortened: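 Male B6 mice, 18−22 g, acclimatized ≥7 days. Compound at 2 mg/mL in macrogol 15 hydroxystearate solubilizer (5−10% final) with or without MCT (0.5−2% final), 200 μL iv at 15 mg/kg, 15 min before iv LPS 20 mg/kg. Vehicle controls got 10% solubilizer/2% MCT. Survival and body weight recorded every 12 h for 7 days; n = 10 per group.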

Mus musculus [17] = species on record: Mus musculus; assay: Inhibition of LPS-induced ERK phosphorylation in ICR mouse primary peritoneal macrophages incubated for 2 hrs prior to LPS-challenge measured after 1 hr by Western blot analysis; procedure, shortened: as §3
Mus musculus [18] = species on record: Mus musculus; assay: Inhibition of LPS-induced ERK phosphorylation in ICR mouse primary peritoneal macrophages at 20 uM incubated for 2 hrs prior to LPS-challenge measured after 1 hr by Western blot analysis; procedure, shortened: as §3
[19] = system: Peritoneal macrophage cell; assay: Antiinflammatory activity in ICR mouse primary peritoneal macrophages assessed as downregulation of LPS-induced IL-1beta mRNA expression at 10 uM incubated for 2 hrs prior to LPS-challenge measured after 6 hrs by RT-qPCR analysis; type: functional, cell-based; procedure, shortened: as §4
Mus musculus [20] = species on record: Mus musculus; assay: Inhibition of LPS-induced ERK phosphorylation in ICR mouse primary peritoneal macrophages at 10 uM incubated for 2 hrs prior to LPS-challenge measured after 1 hr by Western blot analysis; procedure, shortened: as §3
Mus musculus [21] = assay: Toxicity in C57BL/6 mouse assessed as weight loss at 15 mg/kg, iv after 60 hrs; type: organism-based; design: dose 15 mg/kg, route intravenous; conditions: in vivo; procedure, shortened: as §6
[22] = system: Peritoneal macrophage cell; assay: Antiinflammatory activity in ICR mouse primary peritoneal macrophages assessed as downregulation of high glucose-induced IL12 mRNA expression at 10 uM incubated for 2 hrs prior to high glucose-challenge measured after 3 hrs by RT-qPCR analysis; type: functional, cell-based; procedure, shortened: as §2
[23] = system: Peritoneal macrophage cell; assay: Antiinflammatory activity in ICR mouse primary peritoneal macrophages assessed as downregulation of LPS-induced IL-12 mRNA expression at 10 uM incubated for 2 hrs prior to LPS-challenge measured after 6 hrs by RT-qPCR analysis; type: functional, cell-based; procedure, shortened: as §4
Mus musculus [24] = species on record: Mus musculus; assay: Inhibition of JNK-induced NfkappaB p65 subunit translocation from cytoplasm to nucleus in LPS-stimulated ICR mouse primary peritoneal macrophages at 10 uM incubated for 2 hrs prior to LPS-challenge measured after 1 hr by fluorescence microscopy
Procedure, shortened: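 Macrophages pretreated with DMSO or 10 μM compound for 2 h, stimulated with LPS 0.5 μg/mL for 1 h. Stained with anti-p65 and Cy3-conjugated secondary antibody, nuclei with DAPI. Imaged at 200× by fluorescence microscopy with red/blue overlay. Five independent experiments.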

Mus musculus [25] = species on record: Mus musculus; assay: Inhibition of LPS-induced JNK phosphorylation in ICR mouse primary peritoneal macrophages incubated for 2 hrs prior to LPS-challenge measured after 30 mins by Western blot analysis; procedure, shortened: as §5

Structure (SMILES)	inhibition (RAW264.7 [1])	inhibition (RAW264.7 [2])	IC50 (RAW264.7 [3]) [µM]	inhibition (RAW264.7 [3])	Activity [4]	Activity [6]	Activity [10]	Activity [11]	Activity [12]	Activity [13]	IC50 (RAW264.7 [14]) [µM]	inhibition (RAW264.7 [14])	inhibition [15]	Activity [19]	inhibition (Mus musculus [20])	Activity [22]	Activity [23]	other results
COc1cc(/C=C/C(=O)CC(=O)/C=C/c2ccc(O)c(OC)c2)ccc1O	Active	Active																
COc1ccc(C(=O)/C=C/c2ccccc2Cl)cc1OC	Active	Active																
COc1ccc(C(=O)/C=C/c2ccccc2Cl)cc1			8.22	Dose-dependent effect	Active	Active	Active	Active	Active	Active	7.32	Dose-dependent effect	Active	Active	Active	Active	Active	inhibition [5]: Active; inhibition (Mus musculus [7]): Dose-dependent effect; Activity (Mus musculus [8]): Toxic; inhibition [9]: Dose-dependent effect; Activity (Mus musculus [16]): 70%; inhibition (Mus musculus [17]): Dose-dependent effect; inhibition (Mus musculus [18]): Active; Activity (Mus musculus [21]): Non-toxic; inhibition (Mus musculus [24]): Active; inhibition (Mus musculus [25]): Dose-dependent effect
COc1ccc(C(=O)/C=C/c2ccc(O)c(OC)c2)cc1	Active	Active	> 10	Dose-dependent effect	Active	Active	Active	Active	Active	Active		Dose-dependent effect	Active	Active	Active	Active	Active	
COc1ccc(C(=O)/C=C/c2c(F)cccc2F)cc1			5.55	Dose-dependent effect	Active	inactive	Active	Active	Active	Active	8.42	Dose-dependent effect	Active	Active	Active	Active	Active	inhibition [5]: Active; inhibition (Mus musculus [7]): Dose-dependent effect; Activity (Mus musculus [8]): Toxic; inhibition [9]: Dose-dependent effect; Activity (Mus musculus [16]): 80%; inhibition (Mus musculus [18]): Active; Activity (Mus musculus [21]): Non-toxic; inhibition (Mus musculus [24]): Active; inhibition (Mus musculus [25]): Dose-dependent effect
COc1ccc(C(=O)/C=C/c2cccc(OC)c2OC)cc1	Active	Active																
COc1ccc(/C=C/C(=O)c2cc(OC)c(OC)c(OC)c2)c(OC)c1	Active	Active																
COc1ccc(/C=C/C(=O)c2ccc(OC)c(OC)c2)c(OC)c1	Active	Active	5.35	Dose-dependent effect	Active	Active	inactive	Active	Active	Active	2.76	Dose-dependent effect	Active	Active	Active	Active	Active	
